Assay results collected from several papers.
Each line is one published result; the experiments were not run side by side.
Matrix: plasma
Route: intravenous

C[C@]1(O)CCCN(c2nc(Nc3ccc(S(=O)(=O)N[C@H]4CC[C@H](CN5CCN(c6ccc(C7CCC(=O)NC7=O)cc6F)CC5)CC4)cc3F)ncc2C(F)(F)F)C1 (stereo partly drawn) — Vd (rat; 2 mg/kg): 4 L/kg
Cc1nc(Nc2ncc(C(=O)Nc3c(C)cccc3Cl)s2)cc(N2CC[C@@H](N)C2)n1 — Vd (male Sprague-Dawley rat; 1 mg/kg): 32.8 L/kg
Cc1cc(S(=O)(=O)N[C@]2(C)C[C@@H](N3CCN(CC4CCN(c5ccc6c(c5F)n(C)c(=O)n6C5CCC(=O)NC5=O)CC4)CC3)C2)ccc1Nc1ncc(C(F)(F)F)c(N2CCC[C@](C)(O)C2)n1 (stereo partly drawn) — Vd (rat; 2 mg/kg): 7 L/kg
CCOCC(=O)N1CCC[C@H](C(=O)NCc2nc(-c3ccc(C)nc3)cs2)C1 — Vd (male Sprague-Dawley rat; 1 mg/kg): 0.3 L/kg
COc1ccc(-c2coc3cc(O)cc(O)c3c2=O)cc1 — Vd (rat; 2 mg/kg): 0.81 L/kg
COc1ccc(N(Cc2csc(-c3ccccc3)n2)C(=O)CCCCCC(=O)NO)cc1 — Vd (female Sprague-Dawley rat; 5 mg/kg): 441 L/kg
Cc1cc(S(=O)(=O)N[C@H]2CC[C@H](CN3CCN(c4ccc(C5CCC(=O)NC5=O)c(Cl)c4)CC3)CC2)ccc1Nc1ncc(C(F)(F)F)c(N2CCC[C@](C)(O)C2)n1 (stereo partly drawn) — Vd (rat; 2 mg/kg): 3 L/kg
Cc1nc(Nc2ncc(C(=O)Nc3c(C)cccc3Cl)s2)cc(N2CCN(CCO)CC2)n1 — Vd (male Sprague-Dawley rat; 1 mg/kg, single dose): 2.4 L/kg
C[C@H]1Oc2cc(cnc2N)-c2c(nn(C)c2C#N)CN(C)C(=O)c2ccc(F)cc21 — Vd (Sprague-Dawley rat; 1 mg/kg, single dose): 2 L/kg
COCC(=O)N1CCC[C@H](C(=O)NCc2nc(-c3ccccc3)cs2)C1 — Vd (male Sprague-Dawley rat; 1 mg/kg): 0.18 L/kg
C[C@]1(O)CCCN(c2nc(Nc3ccc(S(=O)(=O)N[C@@H]4CCN(CC5CCN(c6ccc(C7CCC(=O)NC7=O)cc6F)CC5)C[C@H]4F)cc3F)ncc2C(F)(F)F)C1 (stereo partly drawn) — Vd (rat; 2 mg/kg): 5 L/kg
[2H]c1cc(C)c(NC(=O)c2cnc(Nc3cc(N4CCC(O)CC4)nc(C)n3)s2)c(Cl)c1 — Vd (male Sprague-Dawley rat; 1 mg/kg): 4.8 L/kg
Cn1c(=O)c2[nH]cnc2n(C)c1=O — Vd (male Sprague-Dawley rat; 22.5 mg/kg): 1.52 L/kg
COCC(=O)N1CCC[C@H](C(=O)NCc2nc(-c3ccc(C#N)cc3)cs2)C1 — Vd (male Sprague-Dawley rat; 1 mg/kg): 0.18 L/kg
Cc1nc(Nc2ncc(C(=O)Nc3c(C)cccc3Cl)s2)cc(N2CC[C@H](O)C2)n1 — Vd (male Sprague-Dawley rat; 1 mg/kg, single dose): 0.9 L/kg
